This is a sample that favours compounds with a hit; in the whole collection about 1.5% have one here.
APJ antagonist = blocks the human apelin receptor APJ; P35414; CHO-K1 APJ beta-arrestin complementation, luminescence; inhibition, % at 20 µM; actives 0.32% (n = 330,000); AID 2521;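 active = inhibition above about 40% at 20 µM, limit read from the data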;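 note: cells challenged with 10 nM apelin-13 agonist together with compound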
Target sequence (P35414 whole entry, looked up): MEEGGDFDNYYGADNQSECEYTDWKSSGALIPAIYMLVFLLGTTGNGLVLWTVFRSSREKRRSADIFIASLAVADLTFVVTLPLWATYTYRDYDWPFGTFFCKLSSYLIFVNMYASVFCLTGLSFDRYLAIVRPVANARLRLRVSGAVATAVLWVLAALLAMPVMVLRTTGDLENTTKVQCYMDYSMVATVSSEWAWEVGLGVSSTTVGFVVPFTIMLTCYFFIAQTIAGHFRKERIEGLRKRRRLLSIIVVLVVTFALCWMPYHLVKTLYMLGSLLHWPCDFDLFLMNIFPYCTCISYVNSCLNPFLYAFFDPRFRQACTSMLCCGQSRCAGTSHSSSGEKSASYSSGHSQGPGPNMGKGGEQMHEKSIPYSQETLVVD
iPSC survival up = hiPSC single-cell survival enhancement; ATPlite luminescence; 100% = ROCK inhibitor wells, 0% = DMSO; survival enhancement, % at 20 µM; actives 0.044% (n = 360,000); in the data active = survival enhancement above about 18%;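 note: cells exposed to compounds for 16 hours before the ATP read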
CCR6 antag = antagonists of human CCR6 receptor | CHO-K1 CCR6 PathHunter beta-arrestin, luminescence, CCL20-stimulated | P51684 | actives 0.49% (n = 340,000) | inhibition, % at 20 µM | AID 493098;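 active = compounds whose inhibition of the agonist-driven luminescence signal at 20 µM reaches about 50%, limit read from the data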;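 note: cells stimulated with CCL20 at 14 nM final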
CXCR6 inh = blocks human CXCR6 beta-arrestin recruitment. O00574. CHO-K1 PathHunter CXCR6 beta-arrestin, luminescence. inhibition, % at 20 µM. actives 0.36% (n = 360,000); in the data active = inhibition above about 34%, passing the limit was not always enough;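 note: antagonist mode with CXCL16 agonist at 10 nM final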
APJ ag = agonists of human APJ apelin receptor; CHO-K1 APJ PathHunter beta-arrestin, luminescence; 0% DMSO wells, 100% apelin; activation, % at 20 µM; actives 0.11% (n = 330,000); AID 2520;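 active = activation more than six SD over the plate average, tested at 20 µM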
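Assay system – PathHunter CHO-K1 APJ (AGTRL-1) beta-arrestin reporter cells · Compound – one dose, 20 µM compound, 1% DMSO · Timing – compound 90 min 25 °C, reagent 1 h · Measured by – luminescence from split beta-galactosidase complementation, Galacton Star/Emerald II substrate · Measure – beta-arrestin recruitment to APJ as agonist activity, luminescent signal · Benchmarks – DMSO vs Apelin-13 10 nM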
EBI2 antag = blocks human EBI2 receptor beta-arrestin signaling; P32249; EBI2 beta-arrestin recruitment, luminescence, 7a,25-OHC stimulated; inhibition, % at 5 µM; actives 0.81% (n = 360,000); in the data active = inhibition above about 38%;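 note: enzyme fragment complementation signal reports receptor beta-arrestin coupling in cells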
EBI2 conf = confirmation of human EBI2 receptor antagonists; shares compounds with EBI2 antag; EBI2 beta-arrestin luminescence, 7a,25-OHC antagonism; inhibition, % at 5 µM; actives 29% (n = 2,400); AID 651997;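 active = inhibition of at least 50%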
EBI2 ag = activates EBI2, counter-screen for EBI2 antagonists; 2,400 tested, under 10 active; shares compounds with EBI2 antag; activation, % at 5 µM; AID 652000; EBI2-expressing cells, agonist mode, luminescence, 60 min; 0% vehicle, 100% 7α,25-dihydroxycholesterol control;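 active = activation of at least 50%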
bGal cs = inhibits E. coli beta-galactosidase, counter-screen for EBI2 antagonists; shares compounds with EBI2 antag; purified beta-galactosidase, luminescent Galacton Star, 15 min; AID 652176; actives 1% (n = 2,400); inhibition, % at 5 µM;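 active = replicate-average signal at least 3 plate SD below neutral wells, shown as high inhibition, flagging enzyme-inhibiting false positives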;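 note: higher means stronger loss of beta-gal luminescence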
Large screens that a line does not name were inactive (follow-up assays come after a bar, where shown).

O=C(c1nc2ccc(Cl)cn2c1CNCC[C@@H]1C[C@@H]2C=C[C@H]1C2)N1CCCCCCC1	EBI2 antag 61 | EBI2 conf inactive | EBI2 ag inactive | bGal cs inactive
C=CCNC(=O)/C(C#N)=C/c1ccc(OS(=O)(=O)c2ccc(C)cc2)c(OC)c1	EBI2 antag 52 (no result: APJ antagonist, APJ ag) | EBI2 conf 76 | EBI2 ag inactive | bGal cs inactive
CCN(CC)CCCN(C(=O)c1ccc(F)cc1)c1nc(-c2ccc(OC)cc2)cs1	none
Clc1ccc(-c2nnnn2-c2ccc(Cl)c(Cl)c2)cc1Cl	EBI2 antag 49 | EBI2 conf inactive | EBI2 ag inactive | bGal cs inactive
C#CCN(C[C@H]1[C@H](OC(=O)NCc2ccco2)[C@H](OC(=O)NCc2ccco2)C[C@@H](C(=O)OC)[C@H]1C(=O)OC)S(=O)(=O)c1ccc(C)cc1	none (no result: APJ antagonist, CCR6 antag, APJ ag)
Cc1ccc(S(=O)(=O)N2CCN(C(=O)COc3ccc(Br)cc3)CC2)cc1	EBI2 antag 94 | EBI2 conf 72 | EBI2 ag inactive | bGal cs inactive
C=CCN1C=CC(=O)[C@@H](OC(=O)Nc2ccc(Br)cc2)[C@H]1c1ccccc1Br	none (no result: APJ antagonist, APJ ag)
CCOC(=O)N1CCN(C(=O)c2ccc3c(c2)sc2nc(-c4ccc(OC)cc4)cn23)CC1	none
COc1ccc(OCCN2CCC(C(=O)NC(c3ccccc3)c3ccc4ccccc4n3)CC2)cc1 (stereo not drawn)	EBI2 antag 49.4 (no result: APJ antagonist, CCR6 antag, APJ ag) | EBI2 conf inactive | EBI2 ag inactive | bGal cs inactive
COc1ccc(CCC(=O)N2CCN(S(=O)(=O)c3ccc4ccccc4c3)CC2)cc1	EBI2 antag 64.0 | EBI2 conf inactive | EBI2 ag inactive | bGal cs inactive
CNC(=S)N1N=C(c2ccc(Br)cc2)CC1c1ccc(Br)cc1 (stereo not drawn)	EBI2 antag 79.8 | EBI2 conf 69.9 | EBI2 ag inactive | bGal cs inactive
Clc1cccc(Nc2nc(-c3ccncc3)cs2)c1	EBI2 antag 52 | EBI2 conf inactive | EBI2 ag inactive | bGal cs inactive
CCCCn1nnnc1C(c1cc2ccccc2o1)N1CCN(C/C=C/c2ccccc2)CC1 (stereo not drawn)	EBI2 antag 62 (no result: APJ antagonist, CCR6 antag, APJ ag) | EBI2 conf inactive | EBI2 ag inactive | bGal cs inactive
Cc1ccc(/C=C/C(=O)N2CCN(c3cccc(C(F)(F)F)c3)CC2)cc1	EBI2 antag 83 | EBI2 conf 76 | EBI2 ag inactive | bGal cs inactive
COc1ccc(NC(=O)COC(=O)c2cc(Cl)ccc2O)cc1S(=O)(=O)N1CCCCC1	none
O=C(COC(=O)COc1ccc(Cl)cc1)NC1CCCCCC1	none
CNC(=S)N1N=C(c2ccc(OC)cc2)CC1c1ccc(N(C)C)cc1 (stereo not drawn)	EBI2 antag 87.1 | EBI2 conf 81.4 | EBI2 ag inactive | bGal cs inactive
Cc1cc(C(=O)NCC(=O)OCC(=O)NCC2CCCO2)ccc1[N+](=O)[O-] (stereo not drawn)	none
COc1ccc(N(C(=O)Cn2nnc(-c3ccc(Cl)cc3)n2)C(C(=O)NCC2CCCO2)c2ccc(C)cc2)cc1 (stereo not drawn)	EBI2 antag 61.3 | EBI2 conf inactive | EBI2 ag inactive | bGal cs inactive
N#Cc1nc(COc2ccc(F)cc2)oc1N1CCC(Cc2ccccc2)CC1	EBI2 antag 60.1 | EBI2 conf inactive | EBI2 ag inactive | bGal cs inactive
Cc1ccc(Cl)cc1N1CCN(C(=O)c2cc3c(=O)[nH]c4ccccc4c3n2C)CC1	EBI2 antag 72.9 | EBI2 conf 63.2 | EBI2 ag inactive | bGal cs inactive
O=C(CN1C(=O)NC(CCc2ccccc2)C1=O)Nc1cccc(Br)c1 (stereo not drawn)	none
O=C(CN1C(=O)NC2(CCOc3ccccc32)C1=O)NCCc1ccc(F)cc1 (stereo not drawn)	none
CCOc1ccc2nc(N/C(N)=N/C(=S)Nc3ccc(OC)cc3)nc(C)c2c1	EBI2 antag 44 | EBI2 conf inactive | EBI2 ag inactive | bGal cs inactive
Cc1c(NS(=O)(=O)c2ccc(N)cc2)c(=O)n(-c2ccccc2)n1C	none
COc1ccc(NC(=S)N2CCC(c3ccc(C)cc3)C2)cc1 (stereo not drawn)	EBI2 antag 46 | EBI2 conf inactive | EBI2 ag inactive | bGal cs inactive
O=C(/C=C/c1cc(Br)ccc1F)OCC(=O)N1CCOCC1	none
COc1cc(NC(=S)Nc2cccc(Cl)c2Cl)c(OC)cc1Cl	none
CC(C)(C)c1ccc(C(=S)N2CCN(c3ccccc3)CC2)cc1	EBI2 antag 58 | EBI2 conf inactive | EBI2 ag inactive | bGal cs inactive
COc1ccc(OCC(O)CN2CCC(CN3C(=O)c4cccc5cccc(c45)C3=O)CC2)cc1 (stereo not drawn)	EBI2 antag 44 | EBI2 conf inactive | EBI2 ag inactive | bGal cs inactive
O=C(Nc1cccc(F)c1)C1CCN(C(=O)c2ccc(Br)cc2)CC1	EBI2 antag 45.5 | EBI2 conf inactive | EBI2 ag inactive | bGal cs inactive
Cc1cccc(OCC(=O)N2CCN(c3nnc(-c4ccccc4)c4ccccc34)CC2)c1	EBI2 antag 55.2 | EBI2 conf inactive | EBI2 ag inactive | bGal cs inactive
CC1Sc2ccc(S(=O)(=O)N3CCC(C(=O)Nc4cccc(Cl)c4)CC3)cc2NC1=O (stereo not drawn)	none
CC(C)c1ccc(NC(=S)Nc2cccc3ccccc23)cc1	EBI2 antag 44 | EBI2 conf inactive | EBI2 ag inactive | bGal cs inactive
CCCS(=O)(=O)c1ncc(Cl)c(C(=O)Nc2ccc(S(=O)(=O)Nc3ncccn3)cc2)n1	none
CC1CCN(C(=O)C(C)NCc2ccc(F)cc2)CC1 (stereo not drawn)	none
CC(=O)Nc1ccc(-c2ccnc3c2CC(C(=O)Nc2cccc(C(F)(F)F)c2)O3)cc1 (stereo not drawn)	none (no result: APJ antagonist, CCR6 antag, APJ ag)
COC(=O)c1cc(=O)n(Cc2cccs2)c(=Nc2ccc(F)cc2)s1	none
COc1ccc(S(=O)(=O)N2CCN(CCOc3ccc(Br)cc3)CC2)cc1OC	EBI2 antag 58 | EBI2 conf inactive | EBI2 ag inactive | bGal cs inactive
COc1ccccc1N1CCN(C(=O)c2cc(-c3cccs3)on2)CC1	EBI2 antag 67 | EBI2 conf 52 | EBI2 ag inactive | bGal cs inactive
CC(=O)N1CCN(c2ccccc2NC(=O)c2ccco2)CC1	none
COc1ccc(S(=O)(=O)N2CCCCCC2)cc1C(=O)N(C)CC(=O)Nc1ccccc1C(F)(F)F	none
Nc1nc2c(ncn2[C@@H]2O[C@H](CNS(=O)(=O)c3cccnc3)[C@@H](O)[C@H]2O)c(=O)[nH]1	none (no result: APJ antagonist, CCR6 antag, APJ ag)
COc1ccccc1C(=O)N1CCN(C(=O)c2oc3c(C)c(C)ccc3c2C)CC1	EBI2 antag 51 (no result: APJ antagonist, CCR6 antag, APJ ag) | EBI2 conf inactive | EBI2 ag inactive | bGal cs inactive
